The record followed here is ChEMBL document CHEMBL4613315, “Design of First-in-Class Dual EZH2/HDAC Inhibitor: Biochemical Activity and Biological Evaluation in Cancer Cells” (ACS Med Chem Lett, 2020).

A word on the inhibition: it is the change of the read-out against control, counted positive when it falls. The pIC50 is −log10 of the IC50, conventionally taken in molar units.

Experiment [1] in a line: Cytotoxicity against human RH4 cells assessed as reduction in cell viability at 50 uM in presence of vorinostat incubated for 72 hrs by CellTiter-Glo Luminescent cell viability assay relative to control. In kind it is functional. The following applies: Rh4, 72 h. The gist of the method: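 Viability after 72 h of single-agent or combined treatment with the HDAC inhibitor (0.05–0.25 μM) and the EZH2 inhibitor. EZH2 inhibitor range: U937 5–25 μM; RH4 10–50 μM. Synergy was assessed by combination index and isobologram analysis.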

Experiment [2] has as its target T1, Protein deacetylase HDAC6 (Homo sapiens) (UniProt Q9UBN7).
T1 sequence (whole entry): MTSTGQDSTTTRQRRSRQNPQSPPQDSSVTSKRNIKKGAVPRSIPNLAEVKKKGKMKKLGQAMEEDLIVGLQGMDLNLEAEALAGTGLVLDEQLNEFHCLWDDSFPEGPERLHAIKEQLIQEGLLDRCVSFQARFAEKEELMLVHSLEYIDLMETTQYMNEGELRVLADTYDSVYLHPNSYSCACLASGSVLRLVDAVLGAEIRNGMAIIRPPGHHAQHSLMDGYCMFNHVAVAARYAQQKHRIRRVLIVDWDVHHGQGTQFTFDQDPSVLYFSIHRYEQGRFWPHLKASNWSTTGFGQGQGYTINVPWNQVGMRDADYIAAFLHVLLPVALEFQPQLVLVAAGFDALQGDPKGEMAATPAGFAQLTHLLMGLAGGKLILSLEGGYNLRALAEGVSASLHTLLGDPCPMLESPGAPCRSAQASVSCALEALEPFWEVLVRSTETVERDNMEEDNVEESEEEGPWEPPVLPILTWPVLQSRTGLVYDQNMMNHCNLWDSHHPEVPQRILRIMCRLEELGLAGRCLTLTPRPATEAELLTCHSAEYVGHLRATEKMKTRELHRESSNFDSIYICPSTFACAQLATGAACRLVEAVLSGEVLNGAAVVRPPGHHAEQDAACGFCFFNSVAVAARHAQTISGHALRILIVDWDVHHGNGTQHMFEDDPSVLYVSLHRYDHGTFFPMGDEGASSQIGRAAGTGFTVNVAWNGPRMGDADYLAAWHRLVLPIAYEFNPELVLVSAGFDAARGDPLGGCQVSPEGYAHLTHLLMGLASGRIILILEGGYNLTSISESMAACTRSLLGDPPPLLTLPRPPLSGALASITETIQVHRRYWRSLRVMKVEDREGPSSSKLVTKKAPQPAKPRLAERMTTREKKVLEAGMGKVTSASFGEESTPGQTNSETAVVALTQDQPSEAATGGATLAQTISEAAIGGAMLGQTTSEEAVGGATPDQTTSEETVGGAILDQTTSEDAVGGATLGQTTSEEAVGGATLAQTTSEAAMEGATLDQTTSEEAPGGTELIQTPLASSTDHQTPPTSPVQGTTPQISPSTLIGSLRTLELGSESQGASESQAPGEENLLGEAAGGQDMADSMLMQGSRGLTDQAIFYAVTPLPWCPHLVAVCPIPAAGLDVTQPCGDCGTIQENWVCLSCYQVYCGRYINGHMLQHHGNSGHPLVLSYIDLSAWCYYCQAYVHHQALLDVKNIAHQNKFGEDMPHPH
Kind of experiment: Inhibition of HDAC6 in human RH4 cells assessed as acetylated alpha-tubulin level at 50 uM incubated for 96 hrs by Western blot analysis. It is filed as cell-based.

For experiment [3], the target named is Histone-lysine N-methyltransferase EZH2 (Homo sapiens, UniProt Q15910). Description: Inhibition of human EZH2 using core histone as substrate incubated for 1 hr by fluorescence based assay.
Chain of Histone-lysine N-methyltransferase EZH2 (Q15910 whole entry): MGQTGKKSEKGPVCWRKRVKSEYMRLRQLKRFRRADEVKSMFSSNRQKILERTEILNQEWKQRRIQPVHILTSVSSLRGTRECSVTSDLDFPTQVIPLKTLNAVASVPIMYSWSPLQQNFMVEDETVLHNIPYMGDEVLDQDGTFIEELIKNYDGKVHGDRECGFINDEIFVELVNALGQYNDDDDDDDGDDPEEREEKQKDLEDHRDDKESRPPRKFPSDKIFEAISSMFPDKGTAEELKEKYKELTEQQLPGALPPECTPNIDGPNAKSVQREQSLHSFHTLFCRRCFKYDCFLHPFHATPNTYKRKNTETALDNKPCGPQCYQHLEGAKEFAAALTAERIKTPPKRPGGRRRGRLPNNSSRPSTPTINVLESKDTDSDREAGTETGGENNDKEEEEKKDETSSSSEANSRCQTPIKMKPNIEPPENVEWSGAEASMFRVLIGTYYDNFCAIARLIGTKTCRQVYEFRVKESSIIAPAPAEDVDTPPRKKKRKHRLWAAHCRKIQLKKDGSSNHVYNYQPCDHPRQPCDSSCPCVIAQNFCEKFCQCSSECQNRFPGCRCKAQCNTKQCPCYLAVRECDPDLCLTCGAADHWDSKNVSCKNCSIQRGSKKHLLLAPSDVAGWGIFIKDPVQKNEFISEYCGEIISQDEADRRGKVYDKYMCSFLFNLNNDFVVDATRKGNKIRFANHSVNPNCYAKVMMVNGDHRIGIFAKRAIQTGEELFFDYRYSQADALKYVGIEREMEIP
A short description of experiment [4]: Induction of apoptosis in human RH4 cells assessed as early apoptotic cells at 14 uM incubated for 72 hrs by annexin V-FITC staining based flow cytometry (reference value: 10.8 %). In kind it is functional. Background: A flow cytometer gives signals particle by particle.
The nature of experiment [5]: Induction of apoptosis in human RH4 cells assessed as necrotic cells at 28 uM incubated for 72 hrs by annexin V-FITC staining based flow cytometry (reference value: 0.4 %). In kind it is functional.
For another experiment, the target named is Histone deacetylase 1 (Homo sapiens, UniProt Q13547). Kind of experiment: Inhibition of human recombinant HDAC1 using AMC-K(Ac)GL as substrate by fluorescence based assay.
Chain of Histone deacetylase 1 (Q13547 whole entry): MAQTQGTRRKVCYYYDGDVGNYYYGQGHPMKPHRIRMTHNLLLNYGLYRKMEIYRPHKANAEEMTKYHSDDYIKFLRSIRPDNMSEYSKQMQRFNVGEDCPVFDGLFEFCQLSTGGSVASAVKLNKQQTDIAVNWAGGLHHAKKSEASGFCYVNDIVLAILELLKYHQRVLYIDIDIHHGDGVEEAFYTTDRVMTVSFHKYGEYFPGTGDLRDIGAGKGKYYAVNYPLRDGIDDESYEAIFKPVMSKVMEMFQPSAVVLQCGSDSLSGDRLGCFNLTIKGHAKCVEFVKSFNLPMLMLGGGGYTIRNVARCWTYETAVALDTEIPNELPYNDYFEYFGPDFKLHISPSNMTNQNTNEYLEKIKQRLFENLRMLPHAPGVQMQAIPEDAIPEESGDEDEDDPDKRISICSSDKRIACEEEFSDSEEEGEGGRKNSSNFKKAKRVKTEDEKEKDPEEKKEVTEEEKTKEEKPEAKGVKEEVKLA
The target of another experiment is T2, Histone deacetylase 8 (Homo sapiens, UniProt Q9BY41).
T2 sequence (Q9BY41 whole entry): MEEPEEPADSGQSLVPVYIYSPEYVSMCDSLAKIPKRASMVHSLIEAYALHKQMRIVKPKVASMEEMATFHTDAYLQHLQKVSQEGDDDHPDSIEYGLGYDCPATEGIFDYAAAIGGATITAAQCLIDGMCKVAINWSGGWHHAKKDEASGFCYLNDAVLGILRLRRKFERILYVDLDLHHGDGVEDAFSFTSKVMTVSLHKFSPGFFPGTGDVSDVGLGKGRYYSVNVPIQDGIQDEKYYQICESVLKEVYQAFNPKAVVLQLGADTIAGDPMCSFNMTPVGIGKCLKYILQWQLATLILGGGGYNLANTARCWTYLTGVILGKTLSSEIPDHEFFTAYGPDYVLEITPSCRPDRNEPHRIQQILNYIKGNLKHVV
Kind of experiment: Inhibition of human recombinant HDAC8 using AMC-K(Ac)GL as substrate by fluorescence based assay.

Experiment [6] is described as follows: Induction of apoptosis in human RH4 cells assessed as viable cells at 28 uM incubated for 72 hrs by annexin V-FITC staining based flow cytometry (reference value: 86.6 %). In kind it is functional. The following applies: Rh4, 72 h, read-out: Activity.
For the next experiment, the system named is U-87MG ATCC. Description: Upregulation of snail in human U87 cells at 5 to 25 uM incubated for 24 hrs by Western blot analysis. In kind it is functional, cell-based. The gist of the method: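 U87 glioblastoma cells exposed for 24 h at 5, 10 and 25 μM, with DMSO vehicle as control. Snail and E-cadherin protein levels were read by Western blot, with tubulin as the loading control.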
In general terms: A western blot detects proteins with antibodies after separation by electrophoresis.

Experiment [7] has as its system U-937. Description: Induction of differentiation of human U937 cells assessed as increase in CD11b level at 10 uM incubated for 72 hrs by flow cytometry analysis. In kind it is functional. In a few lines:
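U937 cells were treated for 72 h at 10 and 25 μM, and surface CD11b expression was measured as a differentiation marker.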

Experiment [8] has as its system U-937. Kind of experiment: Induction of apoptosis in human U937 cells assessed as viable cells at 25 uM incubated for 72 hrs by annexin V-FITC staining based flow cytometry (reference value: 95.4 %). The note with it: U-937, 72 h, read-out: Activity. It is filed as functional.
Experiment [9] is described as follows: Induction of apoptosis in human RH4 cells assessed as viable cells at 14 uM incubated for 72 hrs by annexin V-FITC staining based flow cytometry (reference value: 86.6 %). In kind it is functional. The note with it: Rh4, 72 h, read-out: Activity.
The nature of experiment [10]: Cell cycle arrest in human RH4 cells assessed as G2/M accumulation at 28 uM incubated for 72 hrs by propidium iodide staining based flow cytometry (reference value: 18.9 %). It is filed as functional.
The nature of experiment [11]: Cytotoxicity against human RH4 cells assessed as reduction in cell viability at 20 uM incubated for 96 hrs by CellTiter-Glo Luminescent cell viability assay relative to control. It is filed as functional. The note with it: Rh4, 96 h. The gist of the method:
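Viability of U937 (5–25 μM) and RH4 (5–35 μM) cells after 48, 72 and 96 h of treatment at increasing concentrations.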
(In general: ATP-based viability assays read luminescence as a measure of living cells.)

Another experiment concerns the target Histone deacetylase 4 (Homo sapiens, UniProt P56524). Kind of experiment: Inhibition of human recombinant HDAC4 using AMC-K(TFA)GL as substrate by fluorescence based assay.

Each structure is given as a SMILES string. pIC50: −log10 of the molar value. Activity calls are given as the source filed them. The calls are words filed in the database; no cut-off is given here.

Chain of Histone deacetylase 4 (P56524 whole entry): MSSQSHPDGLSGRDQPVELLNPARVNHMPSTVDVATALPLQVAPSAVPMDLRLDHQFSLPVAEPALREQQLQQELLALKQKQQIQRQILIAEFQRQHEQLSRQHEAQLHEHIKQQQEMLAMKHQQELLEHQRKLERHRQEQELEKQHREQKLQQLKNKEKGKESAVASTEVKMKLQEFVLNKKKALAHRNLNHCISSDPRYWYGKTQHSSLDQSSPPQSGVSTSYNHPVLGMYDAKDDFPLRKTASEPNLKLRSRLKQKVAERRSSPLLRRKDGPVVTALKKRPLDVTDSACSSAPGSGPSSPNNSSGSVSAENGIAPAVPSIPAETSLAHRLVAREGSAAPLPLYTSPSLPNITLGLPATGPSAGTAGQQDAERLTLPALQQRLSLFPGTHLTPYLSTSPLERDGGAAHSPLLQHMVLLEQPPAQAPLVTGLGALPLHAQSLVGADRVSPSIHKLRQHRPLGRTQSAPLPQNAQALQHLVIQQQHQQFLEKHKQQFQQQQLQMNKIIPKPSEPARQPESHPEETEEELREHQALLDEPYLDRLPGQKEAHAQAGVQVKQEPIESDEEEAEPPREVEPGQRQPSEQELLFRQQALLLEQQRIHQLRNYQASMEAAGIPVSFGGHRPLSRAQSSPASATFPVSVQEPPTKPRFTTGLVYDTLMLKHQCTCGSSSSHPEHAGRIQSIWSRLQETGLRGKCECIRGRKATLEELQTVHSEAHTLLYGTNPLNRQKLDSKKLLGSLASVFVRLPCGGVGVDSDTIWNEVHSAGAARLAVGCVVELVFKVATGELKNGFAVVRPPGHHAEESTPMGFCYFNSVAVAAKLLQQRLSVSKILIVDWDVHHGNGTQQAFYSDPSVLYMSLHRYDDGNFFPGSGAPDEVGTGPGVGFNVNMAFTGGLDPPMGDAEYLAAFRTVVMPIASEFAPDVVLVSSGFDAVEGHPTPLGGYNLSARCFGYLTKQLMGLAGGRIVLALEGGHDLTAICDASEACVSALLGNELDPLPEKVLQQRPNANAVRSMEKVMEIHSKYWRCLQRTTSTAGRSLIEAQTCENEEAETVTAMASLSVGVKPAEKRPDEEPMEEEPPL

`Cc1cc(C)c(CNC(=O)c2cc(C)n(-c3ccccc3)c2C)c(=O)[nH]1`: the inhibition at 50 µM in experiment [1] is over 60%. In [2], the fold change (FC) came out at 1.4. Besides, in experiment [3], the pIC50 is 5.24.
For the molecule `Cc1cc(C)c(CNC(=O)c2cc(C)n(-c3cccc(NC(=O)CCCCCCC(=O)NO)c3)c2C)c(=O)[nH]1`, the Activity in [4] amounted to 13.8%; in experiment [5], 0.4%; in [10] it was 6.4%. Further, the pIC50 on Histone deacetylase 1 is 6.37; at Histone deacetylase 8, 6.96; at Histone deacetylase 4 it was 4.43; in experiment [3], 5.13. Also, in experiment [6], the viability at 28 µM was determined as 68.7%. Also, in the experiment on U-87MG ATCC, the outcome was inactive. Besides, in the experiment with U-937 [7], the “fold change (FC)” value came to 2. Also, in the experiment with U-937 [8], the viability at 25 µM is 75%. Further, in experiment [9], the viability at 14 µM turned out to be 82.5%. For the same molecule, the inhibition at 20 µM in [11] was over 60%.
